# Test results published in ChEMBL document CHEMBL1156480, “Insensitivity to Abeta42-lowering nonsteroidal anti-inflammatory drugs and gamma-secretase inhibitors is common among aggressive presenilin-1 mutations” (J Biol Chem, 2007).
# What was measured:
# Type in all cases: cell-based
# Parameters in all cases: scale not given: the % may be the effect or the level left
# [1] = system: Presenilin-1 (Homo sapiens), P49768 [L166P]; experiment: Reduction of human PS1 L166P mutant-induced amyloid beta-42 level in CHO cells overexpressing human APP751 at 500 nM after 24 hrs by liquid phase electrochemiluminescence assay relative to control
# How it was run: (§1)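 APP751 CHO cells stably expressing PS1-ΔExon9, PS1-L166P or PS1-WT, cultured in parallel in serum-containing medium. Treated 24 h with increasing γ-secretase inhibitor concentrations or DMSO. Conditioned-media Abeta40/Abeta42 quantified by LPECL against synthetic peptide standards (16–2000 pg/ml). Duplicates normalized to DMSO. n = 3, one-way ANOVA with Dunnett's test versus PS1-WT.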
# CHO [2] = experiment: Reduction of human PS1 delta exon9 mutant-induced amyloid beta-40 level in CHO cells overexpressing human APP751 at 100 nM after 24 hrs by liquid phase electrochemiluminescence assay relative to control; how it was run: as §1
# CHO [3] = experiment: Reduction of human PS1 delta exon9 mutant-induced amyloid beta-40 level in CHO cells overexpressing human APP751 at 250 nM after 24 hrs by liquid phase electrochemiluminescence assay relative to control; how it was run: as §1
# CHO [4] = experiment: Reduction of human PS1 delta exon9 mutant-induced amyloid beta-42 level in CHO cells overexpressing human APP751 at 100 nM after 24 hrs by liquid phase electrochemiluminescence assay relative to control; how it was run: as §1
# [5] = molecular target: Presenilin-1 (Homo sapiens) (UniProt P49768); experiment: Reduction of human wild type PS1-induced amyloid beta-40 level in CHO cells overexpressing human APP751 at 250 nM after 24 hrs by liquid phase electrochemiluminescence assay relative to control
# [6] = molecular target: Presenilin-1 (Homo sapiens) (UniProt P49768); experiment: Reduction of human wild type PS1-induced amyloid beta-42 level in CHO cells overexpressing human APP751 at 100 nM after 24 hrs by liquid phase electrochemiluminescence assay relative to control
# [7] = system: Presenilin-1 (Homo sapiens), P49768 [L166P]; experiment: Reduction of human PS1 L166P mutant-induced amyloid beta-40 level in CHO cells overexpressing human APP751 at 250 nM after 24 hrs by liquid phase electrochemiluminescence assay relative to control; how it was run: as §1
# [8] = system: Presenilin-1 (Homo sapiens), P49768 [L166P]; experiment: Reduction of human PS1 L166P mutant-induced amyloid beta-42 level in CHO cells overexpressing human APP751 at 100 nM after 24 hrs by liquid phase electrochemiluminescence assay relative to control; how it was run: as §1
# [9] = molecular target: Presenilin-1 (Homo sapiens) (UniProt P49768); experiment: Reduction of human wild type PS1-induced amyloid beta-42 level in CHO cells overexpressing human APP751 at 500 nM after 24 hrs by liquid phase electrochemiluminescence assay relative to control
# [10] = molecular target: Presenilin-1 (Homo sapiens) (UniProt P49768); experiment: Reduction of human wild type PS1-induced amyloid beta-42 level in CHO cells overexpressing human APP751 at 250 nM after 24 hrs by liquid phase electrochemiluminescence assay relative to control
# [11] = molecular target: Presenilin-1 (Homo sapiens) (UniProt P49768); experiment: Reduction of human wild type PS1-induced amyloid beta-40 level in CHO cells overexpressing human APP751 at 500 nM after 24 hrs by liquid phase electrochemiluminescence assay relative to control
# CHO [12] = experiment: Reduction of human PS1 delta exon9 mutant-induced amyloid beta-42 level in CHO cells overexpressing human APP751 at 500 nM after 24 hrs by liquid phase electrochemiluminescence assay relative to control
# [13] = molecular target: Presenilin-1 (Homo sapiens) (UniProt P49768); experiment: Reduction of human wild type PS1-induced amyloid beta-40 level in CHO cells overexpressing human APP751 at 100 nM after 24 hrs by liquid phase electrochemiluminescence assay relative to control
# CHO [14] = experiment: Reduction of human PS1 delta exon9 mutant-induced amyloid beta-40 level in CHO cells overexpressing human APP751 at 500 nM after 24 hrs by liquid phase electrochemiluminescence assay relative to control; how it was run: as §1
# [15] = system: Presenilin-1 (Homo sapiens), P49768 [L166P]; experiment: Reduction of human PS1 L166P mutant-induced amyloid beta-42 level in CHO cells overexpressing human APP751 at 250 nM after 24 hrs by liquid phase electrochemiluminescence assay relative to control; how it was run: as §1
# CHO [16] = experiment: Reduction of human PS1 delta exon9 mutant-induced amyloid beta-42 level in CHO cells overexpressing human APP751 at 250 nM after 24 hrs by liquid phase electrochemiluminescence assay relative to control; how it was run: as §1
# [17] = system: Presenilin-1 (Homo sapiens), P49768 [L166P]; experiment: Reduction of human PS1 L166P mutant-induced amyloid beta40 level in CHO cells overexpressing human APP751 at 500 nM after 24 hrs by liquid phase electrochemiluminescence assay relative to control; how it was run: as §1
# [18] = system: Presenilin-1 (Homo sapiens), P49768 [L166P]; experiment: Reduction of human PS1 L166P mutant-induced amyloid beta-40 level in CHO cells overexpressing human APP751 at 100 nM after 24 hrs by liquid phase electrochemiluminescence assay relative to control; how it was run: as §1
smiles,measurement,setting,value
"CC(C)C[C@H](NC(=O)C(Cc1ccccc1)C[C@@H](O)[C@H](Cc1ccccc1)NC(=O)OC(C)(C)C)C(=O)N[C@@H](Cc1ccccc1)C(N)=O (single isomer, unassigned)",Activity,[1],34.2%
same,Activity,CHO [2],86.3%
same,Activity,CHO [3],54%
same,Activity,CHO [4],98.3%
same,Activity,[5],2.95%
same,Activity,[6],11.3%
same,Activity,[7],20.6%
same,Activity,[8],62.3%
same,Activity,[9],2.59%
same,Activity,[10],3.28%
same,Activity,[11],1.92%
same,Activity,CHO [12],34.1%
same,Activity,[13],8.1%
same,Activity,CHO [14],33.4%
same,Activity,[15],44.1%
same,Activity,CHO [16],54.5%
same,Activity,[17],13.1%
same,Activity,[18],41.5%
